Data set [1] concerns the target T1, Phosphatidylinositol 4-kinase, PI4K (Homo sapiens, UniProt Q9BTU6+Q8TCG2+Q9UBF8+P42356). The class given is protein assay.
Data set [2] addresses T1, Phosphatidylinositol 4-kinase, PI4K. The data set is described as follows: Binding affinity (Ki) against human phosphatidylinositol 4-kinase. The class given is protein assay. The gist of the method:
(§1)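 Human erythrocyte plasma membranes (0.36 mg protein) were incubated with PI (0.12 mM, [2-3H]PI tracer), ATP at 100 µM, ouabain, vanadate, DTT, 0.6% Triton X-100, MgCl2, EGTA, KCl/NaCl and HEPES pH 7.4 for 10 min at 30 °C. Lipids were extracted and deacylated, and the aqueous phase collected. Compounds were screened at 500 µM, then IC50 fitted from single dose-response curves. Ki = IC50/(1+[S]/Km), with ATP Km 221.5 µM.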

For data set [3], the system named is Nc1ncnc2c1ncn2[C@@H]1O[C@H](CO)[C@@H](O)[C@H]1O. The data set is described as follows: (§2) Inhibition of Phosphatidylinositol 4-kinase at the ATP binding site. The class given is protein assay. The conditions noted are these: Homo sapiens. Put shortly:
as §1

Data set [4] concerns Nc1[nH]cnc2ncnc1-2. The description is as §2. The class given is protein assay. The conditions noted are these: Homo sapiens. Put shortly:
as §1

Data set [5] concerns c1ccc(CNc2ncnc3[nH]cnc23)cc1. The description is as §2. The class given is protein assay. The conditions noted are these: Homo sapiens. The gist of the method:
as §1

Data set [6] concerns Nc1ncnc2c1ncn2C1CCCO1. The description is as §2. Conditions: Homo sapiens. The class given is protein assay. The gist of the method: as §1
For data set [7], the system named is CCn1cnc2c(N)ncnc21. The data set is described as §2. The class given is protein assay. Conditions: Homo sapiens. Put shortly:
as §1

Data set [8] can be described thus: Vmax value was determined. It counts as ADME.

Take `CCCCCc1nc2c(N)ncnc2n1CCCCC`: in data set [1], the IC50 was 126.5 µM.

`Nc1nc(N)c2[nH]c(-c3ccccc3)nc2n1`: in data set [2], the Ki is 137.7 µM. The concentration for half-maximal inhibition (IC50) in data set [1] worked out at 199.5 µM.

As for `Nc1ncnc2scnc12`, the inhibitory constant (Ki) in data set [2] came out at 80.6 µM. Further, the IC50 in data set [1] was determined as 116.9 µM.

On to “Phosphatidylinositol 4-kinase, PI4K (Homo sapiens) (from UniProt Q9BTU6+Q8TCG2+Q9UBF8+P42356)”, for which the Km in data set [3] worked out at 179 µM; in data set [4], 297 µM; in data set [5] it was 239 µM; in data set [6], 262 µM; in data set [7], 257 µM.

The molecule `COc1cccc(-n2cnc3c(N)ncnc32)c1` returned an inhibition constant Ki in data set [2] of 15.8 µM. Moreover, in data set [1], the concentration for half-maximal inhibition (IC50) stood at 22.9 µM.

`Nc1ncnc2[nH]ncc12` displayed a Ki in data set [2] of 99.9 µM. In data set [1], this molecule came in with a concentration for half-maximal inhibition (IC50) of 144.9 µM.

Regarding `Nc1ncnc2c1ncn2C12CC3CC(CC(C3)C1)C2`, in data set [2], the Ki was determined as 4.1 µM. Moreover, in data set [1], the IC50 was 6 µM.

Consider `COc1ccc(-n2cnc3c(N)ncnc32)cc1`, for which, in data set [2], the Ki was 15.2 µM. The molecule also showed an IC50 in data set [1] of 21.9 µM.

Regarding `Nc1nc2ncnc-2c[nH]1` [2-AMINOPURINE], in data set [2], the inhibitory constant (Ki) turned out to be 235.4 µM. In addition, the IC50 in data set [1] turned out to be 341.6 µM.

`Nc1ncnc2c1nc(-c1ccccc1)n2-c1ccccc1` showed an inhibition constant (Ki) in data set [2] of 11 µM. In data set [1], this molecule had a 50% inhibitory concentration (IC50) of 16.4 µM.

Consider `Nc1ncnc2c1ncn2C1O[C@H](CI)[C@@H](O)[C@H]1O` (stereo partly drawn), for which the Ki in data set [2] turned out to be 15.9 µM. Also, in data set [1], the IC50 came out at 23.1 µM.

`CCCCCc1nc2[nH]cnc(N)c-2n1` registered an inhibition constant Ki in data set [2] of 47.5 µM. The molecule further showed a 50% inhibitory concentration (IC50) in data set [1] of 68.9 µM.

`Cn1c(-c2ccccc2)nc2c(N)ncnc21`: in data set [2], the Ki turned out to be 24.1 µM. The half-inhibitory concentration (IC50) in data set [1] was 34.9 µM.

In turn, `Nc1[nH]cnc2nc(-c3cccc4ccccc34)nc1-2` registered a Ki in data set [2] of 89.5 µM. In addition, in data set [1], the half-inhibitory concentration (IC50) is 129.8 µM.

As to `Nc1ncnc2c1ncn2C1CCCCC1`, the inhibition constant (Ki) in data set [2] was 3.7 µM. Also, the concentration for half-maximal inhibition (IC50) in data set [1] came out at 6 µM.

Consider `Nc1ncnc2c1ncn2-c1ccccc1`, for which the Ki in data set [2] stood at 10.3 µM. The IC50 in data set [1] was found to be 15.4 µM.

Turning to `CCC(CC)(CC)n1cnc2c(N)ncnc21`, in data set [2], the Ki worked out at 93.7 µM. The molecule also showed an IC50 in data set [1] of 134.1 µM.

In data set [2], `Nc1ncnc2c1ncn2-c1cccc2ccccc12` came in with a Ki of 54.4 µM. Further, in data set [1], the IC50 stood at 78.8 µM.

Molecule `Nc1ncnc2c1ncn2C1CCCO1` (stereo not drawn) displayed a Ki in data set [2] of 21.2 µM. Moreover, the half-maximal inhibitory concentration (IC50) in data set [1] amounted to 28.2 µM. Moreover, in data set [8], the Vmax is reported as 25800 c.p.m.

`Nc1ncnc2[nH]c(-c3ccccc3)nc12` returned an inhibition constant Ki in data set [2] of 33.6 µM. Further, the concentration for half-maximal inhibition (IC50) in data set [1] amounted to 48.8 µM.

In the case of `Nc1ncnc2c1ncn2-c1cccnc1`, the Ki in data set [2] is 31.8 µM. In data set [1], the IC50 worked out at 46.2 µM.

For `Cn1cnc2c(N)ncnc21`, the inhibitory constant (Ki) in data set [2] amounted to 110.9 µM. This molecule also had a 50% inhibitory concentration (IC50) in data set [1] of 161 µM.

For the molecule `CCn1cnc2c(N)ncnc21`, the inhibition constant (Ki) in data set [2] worked out at 25.5 µM. In data set [1], this molecule came in with a half-maximal inhibitory concentration (IC50) of 32.4 µM. Further, the Vmax in data set [8] stood at 20800 c.p.m.

In data set [2], `Nc1[nH]cnc2nc(-c3ccccn3)nc1-2` showed an inhibition constant (Ki) of 52.3 µM. Moreover, in data set [1], the concentration for half-maximal inhibition (IC50) was found to be 75.6 µM.

For `Cl.Nc1ncnc2nc(Br)[nH]c12`, in data set [2], the Ki amounted to 148.4 µM. Further, the IC50 in data set [1] came to 215.3 µM.

In turn, `Nc1nc(N)c2nc[nH]c2n1.O=S(=O)(O)O` returned an inhibition constant Ki in data set [2] of 101.2 µM. In data set [1], this molecule yielded an IC50 of 146.8 µM.

Take `Nc1ncnc2c1ncn2Cc1ccccc1` [9-BENZYL-9H-ADENINE]: in data set [2], the Ki was found to be 57.9 µM. In data set [1], this molecule showed an IC50 of 84.4 µM.

Molecule `Nc1ncnc2c1cnn2-c1ccccc1` returned a Ki in data set [2] of 11 µM. For the same molecule, the IC50 in data set [1] turned out to be 16.1 µM.

In data set [2], `Nc1ncnc2c1ncn2[C@@H]1O[C@H](COP(=O)(O)OP(=O)(O)O)[C@@H](O)[C@H]1O` [ADENOSINE DIPHOSPHATE] had a Ki of 100.1 µM. This molecule returned an IC50 in data set [1] of 145.3 µM.

For the molecule `Cc1nc2c(N)ncnc2n1-c1ccccc1`, the inhibition constant (Ki) in data set [2] amounted to 11 µM. The IC50 in data set [1] is 16.4 µM.

As for `Cl.Nc1[nH]cnc2nc(NCc3ccccc3)nc1-2`, in data set [2], the inhibition constant Ki worked out at 91.7 µM. In addition, the IC50 in data set [1] amounted to 133 µM.

Turning to `CC1(n2cnc3c(N)ncnc32)CCCCC1`, in data set [2], the inhibition constant Ki turned out to be 5 µM. This molecule also gave an IC50 in data set [1] of 7.2 µM.

Molecule `Cc1ccccc1-n1cnc2c(N)ncnc21` gave a Ki in data set [2] of 16.5 µM. In data set [1], this molecule came in with a half-inhibitory concentration (IC50) of 23.6 µM.

Consider `Nc1ncnc2c1nc1n2CCCC1`, for which, in data set [2], the inhibition constant (Ki) was found to be 35.8 µM. Moreover, the half-inhibitory concentration (IC50) in data set [1] came out at 52.4 µM.

In turn, `Cl.Nc1ncnc2nc[nH]c12` gave an inhibition constant Ki in data set [2] of 85.8 µM. In data set [1], this molecule gave an IC50 of 182.6 µM. The Vmax in data set [8] was 22800 c.p.m.

For `Nc1ncnc2c1ncn2C1CCCCCC1`, the Ki in data set [2] was 5 µM. Moreover, in data set [1], the IC50 was 7.2 µM.

In data set [2], `Nc1ncnc2ccccc12` [4-AMINOQUINAZOLINE] showed a Ki of 63.4 µM. The half-inhibitory concentration (IC50) in data set [1] is 91.7 µM.

Take `Nc1ncnc2cc3ccccc3cc12`: in data set [2], the inhibition constant Ki was found to be 22.7 µM. Also, the half-maximal inhibitory concentration (IC50) in data set [1] worked out at 33 µM.

For the molecule `CC1(C)O[C@@H]2[C@H](O1)[C@@H](CO)O[C@H]2n1cnc2c(N)ncnc21`, the inhibition constant Ki in data set [2] turned out to be 8.4 µM. Also, in data set [1], the half-inhibitory concentration (IC50) came to 12.1 µM.

In data set [2], `Nc1ncnc2c1ncn2-c1cccc(F)c1` yielded an inhibition constant Ki of 17.9 µM. In addition, the IC50 in data set [1] amounted to 25.6 µM.

In the case of `Nc1ncnc2c1ncn2[C@@H]1O[C@H](CO)[C@@H](O)[C@H]1O` [ADENOSINE], the Ki in data set [2] is 19.2 µM. The molecule further returned an IC50 in data set [1] of 30.3 µM. In data set [8], the Vmax amounted to 31400 c.p.m.

In the case of `Cc1nc2[nH]cnc(N)c-2n1`, the Ki in data set [2] was determined as 134.3 µM. The molecule further came in with an IC50 in data set [1] of 195.4 µM.

Molecule `Nc1ncnc2c1ncn2-c1ccccc1F` had an inhibitory constant (Ki) in data set [2] of 8.3 µM. In addition, in data set [1], the IC50 turned out to be 11.9 µM.

`Nc1ncnc2c1ncn2-c1ccc(Cl)cc1` showed an inhibitory constant (Ki) in data set [2] of 28.2 µM. In data set [1], this molecule displayed a half-inhibitory concentration (IC50) of 41.1 µM.

In turn, `CN(C)c1ncnc2nc[nH]c12` [DIMETHYLADENINE] had an inhibition constant (Ki) in data set [2] of 150.2 µM. In data set [1], this molecule yielded a half-inhibitory concentration (IC50) of 218 µM.

Turning to `CCCCCc1nc2c(N)ncnc2n1-c1ccccc1`, the inhibition constant Ki in data set [2] turned out to be 35.8 µM. The molecule also yielded an IC50 in data set [1] of 51.9 µM.

In the case of `Cn1ncc2c(N)ncnc21`, the Ki in data set [2] came out at 56.8 µM. In data set [1], the IC50 worked out at 82.5 µM.

Regarding `c1ccc(CNc2ncnc3nc[nH]c23)cc1` [6-BENZYLAMINOPURINE], in data set [2], the inhibitory constant (Ki) worked out at 199 µM. This molecule yielded a half-inhibitory concentration (IC50) in data set [1] of 240.4 µM. Further, in data set [8], the Vmax is recorded as 25800 c.p.m.

`CC(C)(C)c1ccc(-n2cnc3c(N)ncnc32)cc1` registered a Ki in data set [2] of 31.7 µM. In addition, the 50% inhibitory concentration (IC50) in data set [1] worked out at 46.1 µM.

On to `CC(C)(C)Cn1cnc2c(N)ncnc21`, for which the inhibitory constant (Ki) in data set [2] was found to be 9 µM. This molecule also yielded a 50% inhibitory concentration (IC50) in data set [1] of 12.8 µM.

Turning to `CC(C)n1cnc2c(N)ncnc21`, the inhibition constant (Ki) in data set [2] was 10.3 µM. Moreover, in data set [1], the concentration for half-maximal inhibition (IC50) came to 14.9 µM.

The molecule `CC(C)(C)n1cnc2c(N)ncnc21` showed a Ki in data set [2] of 6.9 µM. The IC50 in data set [1] turned out to be 10.2 µM.

Regarding `Nc1ncnc2c1ncn2C1CCCC1`, the Ki in data set [2] stood at 6 µM. The molecule further had a concentration for half-maximal inhibition (IC50) in data set [1] of 8.7 µM.

A word on the IC50: it is the concentration needed to halve the response being measured. Read a low IC50 as higher potency. What is called Ki is a measure of affinity in units of concentration, obtained from inhibition or displacement. The low end stands for tighter binding, the high end for weaker binding. Usually Km stands for the concentration of substrate that gives half-maximal velocity.

The values are drawn from ChEMBL document CHEMBL1124860, “Purine derivatives as competitive inhibitors of human erythrocyte membrane phosphatidylinositol 4-kinase” (J Med Chem, 1990).
